Common to all, as to type: functional
Assay [1] deals with Aspergillus fumigatus. Description: Antifungal activity against Aspergillus fumigatus NCIM 902 at MIC after 3 to 4 days by agar well diffusion method. Put shortly:
(§1)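 Sabouraud agar (peptone, D-glucose, agar; pH 5.7) seeded with spore suspension made by transferring a loopful of fungus to 3 mL normal saline. Excess decanted, plates dried 1 h at 37 °C. Compounds in DMSO at MIC added to punched wells; DMSO control. Triplicate plates kept 3–4 days at 37 °C.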

The test system of assay [2] is Staphylococcus aureus. Kind of assay: Antibacterial activity against Staphylococcus aureus ATCC 25923 after 16 to 18 hrs by serial plate dilution method. Put shortly: (§2)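 Drug serially diluted in Mueller–Hinton broth in tubes, adjusted to pH 5.0 with phosphate buffer. Inoculated with standardized bacterial suspension and incubated 16–18 h at 37 °C. MIC taken as lowest concentration with no visible growth.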

Assay [3] deals with Escherichia coli. Description: Antibacterial activity against Escherichia coli ATCC 25922 after 16 to 18 hrs by serial plate dilution method. Put shortly:
as §2

Assay [4] relates to Pseudomonas aeruginosa. Description: Antibacterial activity against Pseudomonas aeruginosa ATCC 27853 after 16 to 18 hrs by serial plate dilution method. Put shortly: as §2
For assay [5], the system named is Klebsiella pneumoniae. Kind of assay: Antibacterial activity against recultured Klebsiella pneumoniae after 16 to 18 hrs by serial plate dilution method. In outline:
as §2

The test system of assay [6] is Staphylococcus aureus. Kind of assay: Antibacterial activity against Staphylococcus aureus ATCC 25923 at MIC after 3 to 4 days by agar well diffusion method.
Assay [7] deals with Escherichia coli. Description: Antibacterial activity against Escherichia coli ATCC 25922 at MIC after 3 to 4 days by agar well diffusion method.
Assay [8] has as its system Pseudomonas aeruginosa. Description: Antibacterial activity against Pseudomonas aeruginosa ATCC 27853 at MIC after 3 to 4 days by agar well diffusion method.
For assay [9], the system named is Klebsiella pneumoniae. Description: Antibacterial activity against recultured Klebsiella pneumoniae at MIC after 3 to 4 days by agar well diffusion method.
Assay [10] relates to Talaromyces marneffei. Kind of assay: Antifungal activity against recultured Penicillium marneffei by serial plate dilution method.
Assay [11] relates to Trichophyton mentagrophytes. Kind of assay: Antifungal activity against recultured Trichophyton mentagrophytes by serial plate dilution method.
For assay [12], the system named is Aspergillus flavus. Description: Antifungal activity against Aspergillus flavus NCIM 524 by serial plate dilution method.
Assay [13] relates to Aspergillus fumigatus. Kind of assay: Antifungal activity against Aspergillus fumigatus NCIM 902 by serial plate dilution method.
The test system of assay [14] is Talaromyces marneffei. Kind of assay: Antifungal activity against recultured Penicillium marneffei at MIC after 3 to 4 days by agar well diffusion method. Put shortly: as §1
Assay [15] concerns Trichophyton mentagrophytes. Kind of assay: Antifungal activity against recultured Trichophyton mentagrophytes at MIC after 3 to 4 days by agar well diffusion method. Put shortly:
as §1

The subject of assay [16] is Aspergillus flavus. Kind of assay: Antifungal activity against Aspergillus flavus NCIM 524 at MIC after 3 to 4 days by agar well diffusion method. In outline:
as §1

Converted amounts (≈) assume the structure as drawn. Some results are limits rather than exact numbers.

Take `CC(C)N1CCN(c2c(-c3nnc(S)n3-c3ccccc3)cnc3c(C(F)(F)F)cccc23)CC1`: the “inhibition zone (IZ)” value in assay [1] is on record as less than 10 mm; in [6] it was less than 10 mm; in assay [7] it was 20 mm; in assay [8], less than 10 mm; in assay [9] it was less than 10 mm; in assay [14], less than 10 mm. The “inhibition zone (IZ)” value in assay [15] and in [16] was less than 10 mm each time. Further, the MIC in [2] came out at 50 µg/mL (≈ 100 µM); in [3], 6.25 µg/mL (≈ 12.5 µM); in [4], 50 µg/mL (≈ 100 µM); in assay [5], 50 µg/mL (≈ 100 µM); in [10] it was 50 µg/mL (≈ 100 µM); in assay [11], 50 µg/mL (≈ 100 µM). The MIC in assay [12] and in [13] was 50 µg/mL (≈ 100 µM) in each case.
In the case of `CC(C)(C)CCNc1c(-c2nnc(S)n2Cc2ccccc2)cnc2c(C(F)(F)F)cccc12`, the “inhibition zone (IZ)” value in [1] was determined as 10 mm; in assay [6], 10 mm; in assay [7], 16 mm; in [8], 10 mm; in assay [9], 12 mm; in assay [14] it was 10 mm. Also, the “inhibition zone (IZ)” value in assay [15] is on record as 16 mm; in assay [16] it was 10 mm. The MIC in assay [2], in assay [3], in assay [4], in [5], in assay [10] and in assay [11] was 12.5 µg/mL (≈ 25.7 µM) each time. The MIC in [12] and in assay [13] was 12.5 µg/mL (≈ 25.7 µM) each time.
In the case of `COCCn1c(S)nnc1-c1cnc2c(C(F)(F)F)cccc2c1NCCC(C)(C)C`, the “inhibition zone (IZ)” value in [1] was 16 mm; in assay [6], less than 10 mm; in assay [7], less than 10 mm; in assay [8], less than 10 mm; in assay [9] it was less than 10 mm; in assay [14], 16 mm. Further, the “inhibition zone (IZ)” value is recorded as 20 mm in [15] and 16 mm in assay [16]. The MIC in [2] was determined as 50 µg/mL (≈ 110 µM); in [3], 50 µg/mL (≈ 110 µM); in assay [4] it was 50 µg/mL (≈ 110 µM); in assay [5], 50 µg/mL (≈ 110 µM); in [10], 6.25 µg/mL (≈ 13.8 µM); in assay [11], 6.25 µg/mL (≈ 13.8 µM). The MIC in [12] and in assay [13] was 6.25 µg/mL (≈ 13.8 µM) throughout.
On to `Oc1c(-c2nnc(S)n2Cc2ccccc2)cnc2c(C(F)(F)F)cccc12`, for which the “inhibition zone (IZ)” value in assay [1], in assay [6], in assay [7], in assay [8], in assay [9] and in [14] was less than 10 mm throughout. In addition, the “inhibition zone (IZ)” value in [15] and in [16] was less than 10 mm each time. Besides, the minimum inhibitory concentration (MIC) in assay [2], in [3], in assay [4], in assay [5], in assay [10] and in assay [11] was 50 µg/mL (≈ 124 µM) in each case. The MIC in assay [12] and in assay [13] was 50 µg/mL (≈ 124 µM) throughout.
In the case of `FC(F)(F)c1cccc2c(NC3CC3)c(-c3nnc(S)n3Cc3ccccc3)cnc12`, the “inhibition zone (IZ)” value in assay [1] is 16 mm; in assay [6], 16 mm; in assay [7], 20 mm; in assay [8], 16 mm; in assay [9], 16 mm; in [14], 16 mm. Further, the “inhibition zone (IZ)” value in assay [15] is listed as 20 mm; in assay [16], 16 mm. Besides, the MIC in assay [2], in assay [3], in assay [4], in assay [5], in assay [10] and in [11] was 6.25 µg/mL (≈ 14.2 µM) each time. Moreover, the MIC in assay [12] and in [13] was 6.25 µg/mL (≈ 14.2 µM) each time.
As to `OCCCC1CCN(c2c(-c3nnc(S)n3Cc3ccccc3)cnc3c(C(F)(F)F)cccc23)CC1`, the “inhibition zone (IZ)” value came to 10 mm in assay [1]; 10 mm in assay [6]; 16 mm in assay [7]; 10 mm in assay [8]; 12 mm in assay [9]; 10 mm in [14]. Further, the “inhibition zone (IZ)” value in [15] is reported as 16 mm; in assay [16], 10 mm. Moreover, the minimal inhibitory concentration (MIC) in assay [2], in [3], in [4], in assay [5], in [10] and in assay [11] was 12.5 µg/mL (≈ 23.7 µM) each time. Besides, the MIC in assay [12] and in assay [13] was 12.5 µg/mL (≈ 23.7 µM) each time.
In the case of `NCCN1CCN(c2c(-c3nnc(S)n3Cc3ccccc3)cnc3c(C(F)(F)F)cccc23)CC1`, the “inhibition zone (IZ)” value in [1] is listed as less than 10 mm; in [6] it was less than 10 mm; in assay [7], 20 mm; in [8], less than 10 mm; in [9], less than 10 mm; in assay [14], less than 10 mm. For the same compound, the “inhibition zone (IZ)” value in assay [15] and in assay [16] was less than 10 mm in each case. The minimal inhibitory concentration (MIC) in assay [2] is 50 µg/mL (≈ 97.4 µM); in assay [3], 6.25 µg/mL (≈ 12.2 µM); in [4], 50 µg/mL (≈ 97.4 µM); in [5], 50 µg/mL (≈ 97.4 µM); in [10] it was 50 µg/mL (≈ 97.4 µM); in [11] it was 50 µg/mL (≈ 97.4 µM). The minimal inhibitory concentration (MIC) in assay [12] and in assay [13] was 50 µg/mL (≈ 97.4 µM) throughout.

The values are drawn from ChEMBL document CHEMBL1155347, “Synthesis and antimicrobial activities of novel quinoline derivatives carrying 1,2,4-triazole moiety” (2009).
